Columns and labels:
[1] = target: O-acyltransferase (Oryctolagus cuniculus, UniProt G1SFD9); experiment: (§1) Acyl coenzyme A:cholesterol acyltransferase 1 inhibition in vitro measured in rabbit intestinal microsomes; design: species or system Intestine
[2] = target: T1, Sterol O-acyltransferase 1 (Rattus norvegicus) (UniProt O70536); experiment: Percent change in plasma total cholesterol in an acute cholesterol-fed rat model of hypercholesterolemia, dose at 3 mg/kg; format: functional, organism-based; design: dose 3 mg/kg
T1 sequence (whole entry): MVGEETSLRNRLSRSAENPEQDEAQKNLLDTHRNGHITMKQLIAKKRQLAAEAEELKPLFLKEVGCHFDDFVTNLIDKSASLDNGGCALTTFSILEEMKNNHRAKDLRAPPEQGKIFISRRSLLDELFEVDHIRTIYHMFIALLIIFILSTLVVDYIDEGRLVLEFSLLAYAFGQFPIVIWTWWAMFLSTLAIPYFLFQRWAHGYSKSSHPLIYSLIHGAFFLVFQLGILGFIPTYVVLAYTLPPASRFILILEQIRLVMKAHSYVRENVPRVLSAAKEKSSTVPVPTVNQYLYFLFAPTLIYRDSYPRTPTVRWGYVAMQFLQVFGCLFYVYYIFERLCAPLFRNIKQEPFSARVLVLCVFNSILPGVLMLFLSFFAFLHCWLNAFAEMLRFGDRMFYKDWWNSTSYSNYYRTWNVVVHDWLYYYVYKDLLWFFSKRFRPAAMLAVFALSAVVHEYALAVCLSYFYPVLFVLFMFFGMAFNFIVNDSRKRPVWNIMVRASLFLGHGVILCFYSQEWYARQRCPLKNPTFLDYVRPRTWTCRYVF

[3] = target: T1, Sterol O-acyltransferase 1 (Rattus norvegicus); experiment: Percent change in plasma total cholesterol in an acute cholesterol-fed rat model of hypercholesterolemia, dose at 30 mg/kg; format: functional, organism-based; design: dose 30 mg/kg
[4] = test system: Rattus norvegicus; experiment: Percent change in HDL-C,Dose at 30 mg/kg; format: functional
Outline: (§2)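 Chronic rat model of pre-established hypercholesterolemia: 1 week on high-cholesterol diet, then compound dosed orally once daily for 1 week. Plasma total cholesterol, HDL-C and non-HDL-C expressed as percent change versus control; p < 0.05 flagged.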

[5] = test system: Rattus norvegicus; experiment: Percent change in non-HDL-C Dose at 30 mg/kg; format: functional; outline: as §2
[6] = target: T1, Sterol O-acyltransferase 1 (Rattus norvegicus); experiment: (§3) Percent change in plasma TC in the chronic C-fed rat model of pre-established hypercholesterolemia. Dose at 30 mg/kg; format: functional, organism-based; design: dose 30 mg/kg; outline: as §2
[7] = test system: Rattus norvegicus; experiment: Percent change in HDL-C,Dose at 3 mg/kg; format: functional; outline: as §2
[8] = test system: Rattus norvegicus; experiment: Percent change in plasma TC in the chronic C-fed rat model of pre-established hypercholesterolemia. Dose at 10 mg/kg; format: functional; outline: as §2
[9] = test system: Rattus norvegicus; experiment: Percent change in HDL-C,dose at 30 mg/kg; format: functional; outline: as §2
[10] = test system: Canis familiaris; experiment: Percent change in plasma cholesterol in dog at 3 mg/kg; format: functional, Canis lupus familiaris
Outline: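 Cholesterol-fed female Beagle dogs given bulk drug in capsules before meals, daily for 1 week, at 3 mg/kg po. Plasma total cholesterol compared before and after treatment as percent change; paired two-tailed t-test, n = 6.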

[11] = test system: Rattus norvegicus; experiment: as §3; format: functional; outline: as §2
[12] = test system: Rattus norvegicus; experiment: Percent change in HDL-C,Dose at 10 mg/kg; format: functional; outline: as §2
[13] = test system: Rattus norvegicus; experiment: Percent change in plasma TC in the chronic C-fed rat model of pre-established hypercholesterolemia. Dose at 3 mg/kg; format: functional; outline: as §2
[14] = test system: Rattus norvegicus; experiment: Percent change in non-HDL-C,Dose at 10 mg/kg; format: functional; outline: as §2
[15] = test system: Rattus norvegicus; experiment: Percent change in non-HDL-C,Dose at 3 mg/kg; format: functional; outline: as §2
[16] = test system: Rattus norvegicus; experiment: Percent change in non-HDL-C,dose at 30 mg/kg; format: functional; outline: as §2
[17] = test system: Canis familiaris; experiment: mean blood drug concentration in dog, compound Dose at 3 mg/kg; format: ADME, organism-based, Canis lupus familiaris; design: dose 3 mg/kg; conditions: in vivo
Outline: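 Cholesterol-fed Beagle dogs dosed at 3 mg/kg. Plasma drug measured by HPLC on a C8 column, acetonitrile/water 4:1 eluent, detection at 190 nm, with a related analog as internal standard. Quantitation limit 40 ng/mL; mean of 6 animals.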

[18] = test system: Rattus norvegicus; experiment: Percent change in HDL-CDose at 30 mg/kg; format: functional; outline: as §2
[19] = target: T2, Acyl-CoA:cholesterol acyltransferase (Oryctolagus cuniculus) (UniProt Q95214); experiment: as §1; conditions: Intestine, concentration not given here
T2 sequence (whole entry): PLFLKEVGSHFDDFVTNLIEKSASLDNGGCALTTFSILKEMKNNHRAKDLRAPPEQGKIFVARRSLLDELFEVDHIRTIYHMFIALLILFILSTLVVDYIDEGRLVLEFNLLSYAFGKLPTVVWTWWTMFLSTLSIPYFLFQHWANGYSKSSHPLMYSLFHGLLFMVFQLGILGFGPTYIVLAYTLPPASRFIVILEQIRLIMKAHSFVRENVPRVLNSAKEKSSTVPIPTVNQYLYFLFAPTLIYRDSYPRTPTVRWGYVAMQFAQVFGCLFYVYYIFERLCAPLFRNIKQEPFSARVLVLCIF
Outline: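 ACAT activity in intestinal microsomes from cholesterol-fed rabbits, measured by incubation with 14C-labeled oleoyl-CoA; IC50 is the micromolar concentration giving 50% inhibition of enzyme activity.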

[20] = test system: Rattus norvegicus; experiment: Percent change in non-HDL-C,Dose at 30 mg/kg; format: functional; outline: as §2
[21] = test system: Rattus norvegicus; experiment: Percent change in plasma TC in the chronic C-fed rat model of pre-established hypercholesterolemia, dose at 3 mg/kg; format: functional; outline: as §2

SMILES | IC50 [1] [nM] | Delta TC [2] [%] | Delta TC [3] [%] | other results
CCCCCCCCCCCCc1cc(NC(=O)Nc2c(C(C)C)cccc2C(C)C)on1 | 19 | -58 | -61 | Delta HDL-C [4]: 100%; Non-HDL-C [5]: -68%; Delta TC [6]: -56%
CCCCCCCCCc1nnc(NC(=O)Nc2c(C(C)C)cccc2C(C)C)s1 | 150 |  | -39 | 
CC(C)=CCC/C(C)=C/Cn1nnc(NC(=O)Nc2c(C(C)C)cccc2C(C)C)n1 | 63 |  | -27 | 
CCCCCCCCN1NN=C(NC(=O)Nc2c(C(C)C)cccc2C(C)C)N1 | 59 | -24 | -67 | 
CCCCCCCCCCCCCc1nnc(NC(=O)Nc2c(C(C)C)cccc2C(C)C)o1 | 18 | -34 | -62 | 
CCCCCCCCCCCCN1NN=C(NC(=O)Nc2c(C(C)C)cccc2C(C)C)N1 | 14 | -61 | -67 | Delta HDL-C [7]: 20%; Delta TC [8]: -64%; Delta HDL-C [9]: 93%; Delta plasma cholesterol [10]: -39%; Delta TC [11]: -69%; Delta HDL-C [12]: 87%; Delta TC [13]: -43%; Non-HDL-C [14]: -72%; Non-HDL-C [15]: -47%; Non-HDL-C [16]: -78%; Plasma level [17]: 29.3 ng/mL
CCCCCCCCCCCCCSc1n[nH]c(NC(=O)Nc2c(C(C)C)cccc2C(C)C)n1 |  |  | 12 | 
CCCCCCCCCCCCCCc1cc(NC(=O)Nc2c(C(C)C)cccc2C(C)C)on1 | 28 | -44 | -64 | Non-HDL-C [5]: -18%; Delta HDL-C [18]: 16%; Delta TC [6]: -16%
CCCCCCCCCCCCN1NN=C(CNC(=O)Nc2c(C(C)C)cccc2C(C)C)N1 | 12 | -31 | -58 | 
CCCCCCCCCCCCn1nnnc1NC(=O)Nc1c(OC)cc(OC)cc1OC |  |  |  | inhibition [19]: 28%
CCCCCCCCCCCCn1ncnc1NC(=O)Nc1c(C(C)C)cccc1C(C)C | 250 |  | -36 | 
CCCCCCCCCCN1NN=C(NC(=O)Nc2c(C(C)C)cccc2C(C)C)N1 | 14 | -35 | -62 | 
CCCCCCCCCCCCn1nnnc1NC(=O)Nc1c(C(C)C)cccc1C(C)C | 210 | -45 | -57 | 
CCCCCCCCCCCCCN1NN=C(NC(=O)Nc2c(C(C)C)cccc2C(C)C)N1 | 9 | -67 | -67 | Delta HDL-C [7]: 21%; Delta TC [8]: -64%; Delta plasma cholesterol [10]: -47%; Non-HDL-C [20]: -76%; Delta HDL-C [4]: 113%; Delta HDL-C [12]: 113%; Delta TC [21]: -52%; Non-HDL-C [14]: -73%; Non-HDL-C [15]: -47%; Delta TC [6]: -66%; Plasma level [17]: 76.7 ng/mL
CCCCN1NN=C(NC(=O)Nc2c(C(C)C)cccc2C(C)C)N1 | 92 |  | -26 | 
CCCCCCCCCN1NN=C(NC(=O)Nc2c(C(C)C)cccc2C(C)C)N1 | 31 | 1 | -65 | 
CC(C)c1cccc(C(C)C)c1NC(=O)Nc1nnn[nH]1 | > 10000 |  |  | 
CC(C)c1cccc(C(C)C)c1NC(=O)Nc1nnn(CCCCCCCCCCCOC2CCCCO2)n1 (stereo unspecified) | 37 | -28 | -53 | 
CCCCCCCCCCCCCSc1nnc(NC(=O)Nc2c(C(C)C)cccc2C(C)C)n1C(C)=O | 680 |  | -21 | 
CCCCCCN1NN=C(NC(=O)Nc2c(C(C)C)cccc2C(C)C)N1 | 73 | -21 | -59 | 
CCCCCCCCCCCCn1cnc(NC(=O)Nc2c(C(C)C)cccc2C(C)C)n1 | 120 |  | -30 | 
CC(C)c1cccc(C(C)C)c1NC(=O)NC1=NN(Cc2ccccc2)NN1 | 370 |  | -27 | 
